Measured values gathered from unrelated publications.

`COc1nc(-c2cccc(-c3ccccc3)c2C)ccc1CNCCNC(=O)CCCCCCCCCCC(=O)N1CCN(CCNC(=O)c2cc3c(=O)n4cccc(C)c4nc3n(CCc3cccs3)c2=N)CC1` gave an AUC(0-t) of 2440 ng·h/mL (male Sprague-Dawley rat, plasma; intraperitoneal, 4 mg/kg).
`CCOCC(=O)N1CCC[C@H](C(=O)NCc2nc(-c3ccc(C#N)nc3)cs2)C1` gave an AUC of 21 µM·h (male Sprague-Dawley rat, plasma; oral, 3 mg/kg).
With `CN(C)C(=O)c1cc2cnc(Nc3ccc(N4CCNCC4)cn3)nc2n1C1CCCC1` the AUC was 12200 ng·h/mL (male Sprague-Dawley rat, plasma; intraperitoneal, 100 mg/kg).
For `C=C(CC(=O)OCc1oc(=O)oc1C)C(=O)O`, the Papp was roughly 15 ×10⁻⁶ cm/s (PAMPA; 10 µM, 4 h).
`NCCOCC(=O)N1CCC[C@H](C(=O)NCc2nc(-c3ccc(C(F)(F)F)cc3)cs2)C1` gave an AUC of 0.071 µM·h (male Sprague-Dawley rat, plasma; oral, 3 mg/kg).
For `Cc1c(S(=O)(=O)N2CCn3nccc3C2)cc(C(=O)NCc2c(F)ccnc2N2CCCC2)n1C`, the Papp was 16.8 ×10⁻⁶ cm/s (PAMPA).
`CCOCC(=O)N1CCC[C@H](C(=O)NCc2nc(-c3ccc(C)nc3)cs2)C1` gave an AUC of 32 µM·h (male Sprague-Dawley rat, plasma; oral, 3 mg/kg).
With `C[C@H]1Oc2cc(cnc2N)-c2c(nn(C)c2C#N)CN(C)C(=O)c2ccc(F)cc21` the AUC(0-inf) was 1870 ng·h/mL (male Sprague-Dawley rat, plasma; oral, 5 mg/kg, single dose).
`C=C(CC(=O)OCOC(=O)OC(C)C)C(=O)OCOC(=O)OC(C)C` has a Papp of greater than 10 ×10⁻⁶ cm/s (PAMPA; 10 µM, 4 h, pH 7.4).
